According to ChEMBL document CHEMBL2069238, “Discovery of potent and selective rhodanine type IKKβ inhibitors by hit-to-lead strategy” (Bioorg Med Chem Lett, 2012):

Legend:
[1] = target: T1, Inhibitor of nuclear factor kappa-B kinase subunit beta (Homo sapiens, UniProt O14920); experiment: Inhibition of IKKbeta using 5FAM-GRHDSGLDSMK-NH2 as substrate incubated for 10 mins prior to substrate addition by IMAP-TR-FRET assay
T1 sequence (O14920 whole entry): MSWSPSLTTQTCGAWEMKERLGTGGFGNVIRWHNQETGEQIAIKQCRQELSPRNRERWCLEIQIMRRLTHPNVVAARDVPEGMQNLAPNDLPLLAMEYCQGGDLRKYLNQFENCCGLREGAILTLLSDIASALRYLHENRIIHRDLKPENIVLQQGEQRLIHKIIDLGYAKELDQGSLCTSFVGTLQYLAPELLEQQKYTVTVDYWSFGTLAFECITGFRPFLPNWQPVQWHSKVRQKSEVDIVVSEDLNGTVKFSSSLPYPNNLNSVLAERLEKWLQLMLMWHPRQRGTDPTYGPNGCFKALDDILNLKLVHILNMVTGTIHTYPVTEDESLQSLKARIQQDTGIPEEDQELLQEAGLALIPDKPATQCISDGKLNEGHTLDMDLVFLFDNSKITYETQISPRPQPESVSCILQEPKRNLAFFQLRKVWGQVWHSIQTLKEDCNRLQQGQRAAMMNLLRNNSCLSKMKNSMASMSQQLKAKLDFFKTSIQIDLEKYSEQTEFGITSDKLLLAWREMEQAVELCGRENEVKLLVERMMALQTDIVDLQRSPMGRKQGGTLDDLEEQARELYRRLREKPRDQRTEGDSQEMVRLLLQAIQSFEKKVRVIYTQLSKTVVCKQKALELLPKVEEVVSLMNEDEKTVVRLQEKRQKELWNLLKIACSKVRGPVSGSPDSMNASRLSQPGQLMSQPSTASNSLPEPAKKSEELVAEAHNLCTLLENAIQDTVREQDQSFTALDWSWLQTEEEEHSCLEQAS

[2] = target: T2, Inhibitor of nuclear factor kappa-B kinase subunit beta (Mus musculus, UniProt O88351); experiment: Inhibition of IKKbeta in mouse CIA model splenocytes assessed as inhibition of TNFalpha production after 72 hrs by ELISA; format: cell-based
T2 sequence (O88351 whole entry): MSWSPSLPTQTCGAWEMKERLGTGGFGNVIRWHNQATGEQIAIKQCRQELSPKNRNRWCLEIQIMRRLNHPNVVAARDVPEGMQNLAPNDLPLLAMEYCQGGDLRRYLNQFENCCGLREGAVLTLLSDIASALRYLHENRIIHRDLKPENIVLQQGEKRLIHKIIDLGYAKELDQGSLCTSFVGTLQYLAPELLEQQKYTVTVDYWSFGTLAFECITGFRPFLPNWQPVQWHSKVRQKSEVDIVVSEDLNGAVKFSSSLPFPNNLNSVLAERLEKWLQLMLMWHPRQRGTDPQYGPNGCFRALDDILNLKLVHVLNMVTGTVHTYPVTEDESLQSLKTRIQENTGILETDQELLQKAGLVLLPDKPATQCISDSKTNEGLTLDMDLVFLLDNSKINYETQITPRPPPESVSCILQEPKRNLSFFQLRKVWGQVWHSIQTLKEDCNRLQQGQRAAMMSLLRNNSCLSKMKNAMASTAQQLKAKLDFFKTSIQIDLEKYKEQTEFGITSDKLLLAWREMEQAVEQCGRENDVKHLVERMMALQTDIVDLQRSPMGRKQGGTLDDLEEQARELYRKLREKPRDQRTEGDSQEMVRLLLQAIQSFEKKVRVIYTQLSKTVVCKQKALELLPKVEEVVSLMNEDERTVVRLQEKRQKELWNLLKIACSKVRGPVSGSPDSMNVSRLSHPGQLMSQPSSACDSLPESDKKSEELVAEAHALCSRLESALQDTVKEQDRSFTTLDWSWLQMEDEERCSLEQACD
Outline: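 Spleens from collagen type II-immunized mice were taken 8 weeks after primary immunization. Red cells were lysed with 0.83% ammonium chloride, and cells were strained and resuspended in RPMI 1640 at 1 × 10^6 cells/well, then exposed to inhibitor for 72 h. Supernatant TNFα was measured by sandwich ELISA with an alkaline phosphatase chromogenic read at 405 nm, quantified against a recombinant murine TNFα standard curve.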

[3] = target: T3, Inhibitor of nuclear factor kappa-B kinase subunit beta (Homo sapiens) (UniProt O14920); experiment: Inhibition of IKKbeta using 5FAM-GRHDSGLDSMK-NH2 as substrate at 10 uM incubated for 10 mins prior to substrate addition by IMAP-TR-FRET assay
T3 sequence (whole entry): T1 sequence (O14920 whole entry)

[4] = target: T3, Inhibitor of nuclear factor kappa-B kinase subunit beta (Homo sapiens); experiment: Inhibition of IKKbeta in human HeLa cells assessed as inhibition of TPA-induced NFkappaB activation at 10 uM incubated for 1 hr prior to TPA-challenge measured after 8 hrs by luciferase reporter gene assay; format: cell-based
Outline: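 HeLa cells transfected with an NF-κB luciferase reporter plasmid, pre-treated with inhibitor for 1 h, then stimulated with TPA (50 ng/mL) for 8 h. Luciferase activity normalized to protein content of each extract, expressed as relative luciferase units per mg versus non-treated cells; n = 3.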

[5] = target: Mitogen-activated protein kinase 9 (Homo sapiens, UniProt P45984); experiment: Inhibition of JNK2
[6] = target: T4, Inhibitor of nuclear factor kappa-B kinase subunit alpha (Homo sapiens, UniProt O15111); experiment: Inhibition of IKKalpha
T4 sequence (O15111 whole entry): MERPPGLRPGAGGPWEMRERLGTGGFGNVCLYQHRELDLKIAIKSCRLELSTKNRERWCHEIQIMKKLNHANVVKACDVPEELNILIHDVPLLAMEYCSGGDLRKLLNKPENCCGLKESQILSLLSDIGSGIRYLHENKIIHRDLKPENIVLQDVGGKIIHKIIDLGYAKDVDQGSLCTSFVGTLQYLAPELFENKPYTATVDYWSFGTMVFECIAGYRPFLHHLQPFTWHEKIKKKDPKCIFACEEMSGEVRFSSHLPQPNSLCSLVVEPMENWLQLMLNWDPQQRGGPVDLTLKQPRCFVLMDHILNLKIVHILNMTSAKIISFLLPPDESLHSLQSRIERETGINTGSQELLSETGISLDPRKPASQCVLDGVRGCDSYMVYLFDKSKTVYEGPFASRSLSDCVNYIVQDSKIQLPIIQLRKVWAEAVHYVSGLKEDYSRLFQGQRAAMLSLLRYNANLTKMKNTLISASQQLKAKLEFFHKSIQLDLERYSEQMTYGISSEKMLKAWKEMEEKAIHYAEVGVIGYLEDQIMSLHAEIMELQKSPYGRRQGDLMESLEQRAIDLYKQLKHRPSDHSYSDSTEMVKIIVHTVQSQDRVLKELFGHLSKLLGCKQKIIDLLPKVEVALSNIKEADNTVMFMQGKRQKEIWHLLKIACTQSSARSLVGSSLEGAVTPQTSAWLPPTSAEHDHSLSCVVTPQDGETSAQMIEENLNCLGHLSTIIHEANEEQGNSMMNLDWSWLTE

[7] = target: Mitogen-activated protein kinase 10 (Homo sapiens, UniProt P53779); experiment: Inhibition of JNK3
[8] = target: Mitogen-activated protein kinase 14 (Homo sapiens, UniProt Q16539); experiment: Inhibition of MAPK p38alpha
[9] = target: Mitogen-activated protein kinase 11 (Homo sapiens, UniProt Q15759); experiment: Inhibition of MAPK p38beta
[10] = target: Mitogen-activated protein kinase 8 (Homo sapiens, UniProt P45983); experiment: Inhibition of JNK1
Chain of Mitogen-activated protein kinase 8 (P45983 whole entry): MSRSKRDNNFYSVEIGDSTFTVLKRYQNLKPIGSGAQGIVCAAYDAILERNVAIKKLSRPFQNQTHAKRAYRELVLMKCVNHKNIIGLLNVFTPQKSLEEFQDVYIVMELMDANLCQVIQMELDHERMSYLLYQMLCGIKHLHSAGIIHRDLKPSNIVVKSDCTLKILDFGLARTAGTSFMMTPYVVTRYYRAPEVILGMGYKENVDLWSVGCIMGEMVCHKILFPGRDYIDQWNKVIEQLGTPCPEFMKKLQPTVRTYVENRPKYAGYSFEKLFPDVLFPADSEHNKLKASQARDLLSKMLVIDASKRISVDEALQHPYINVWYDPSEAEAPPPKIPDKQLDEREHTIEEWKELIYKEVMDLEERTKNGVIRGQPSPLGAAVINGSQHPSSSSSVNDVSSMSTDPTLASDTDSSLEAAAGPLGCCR

Chain of Mitogen-activated protein kinase 14 (Q16539 whole entry): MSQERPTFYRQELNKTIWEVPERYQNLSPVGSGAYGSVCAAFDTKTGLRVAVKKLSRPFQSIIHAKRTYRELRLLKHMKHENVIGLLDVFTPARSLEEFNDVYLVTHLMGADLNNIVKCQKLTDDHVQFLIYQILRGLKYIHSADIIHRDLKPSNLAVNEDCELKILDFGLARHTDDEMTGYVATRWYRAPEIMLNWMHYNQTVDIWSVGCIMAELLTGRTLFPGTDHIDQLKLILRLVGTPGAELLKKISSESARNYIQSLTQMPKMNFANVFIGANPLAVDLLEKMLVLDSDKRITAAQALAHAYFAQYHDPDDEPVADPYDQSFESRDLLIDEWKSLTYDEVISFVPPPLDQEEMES
Chain of Mitogen-activated protein kinase 10 (P53779 whole entry): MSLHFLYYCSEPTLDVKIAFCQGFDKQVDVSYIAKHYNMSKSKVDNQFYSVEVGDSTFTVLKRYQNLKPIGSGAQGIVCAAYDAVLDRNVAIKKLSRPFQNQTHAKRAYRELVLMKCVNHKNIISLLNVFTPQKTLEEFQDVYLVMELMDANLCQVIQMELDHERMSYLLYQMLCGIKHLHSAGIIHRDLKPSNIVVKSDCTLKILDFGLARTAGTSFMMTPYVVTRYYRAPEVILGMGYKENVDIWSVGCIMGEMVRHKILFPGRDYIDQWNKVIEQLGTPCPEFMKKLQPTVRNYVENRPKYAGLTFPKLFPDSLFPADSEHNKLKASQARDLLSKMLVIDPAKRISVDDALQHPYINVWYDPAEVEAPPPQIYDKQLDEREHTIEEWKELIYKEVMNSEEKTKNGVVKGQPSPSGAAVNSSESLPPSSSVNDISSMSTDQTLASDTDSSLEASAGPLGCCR
Chain of Mitogen-activated protein kinase 9 (P45984 whole entry): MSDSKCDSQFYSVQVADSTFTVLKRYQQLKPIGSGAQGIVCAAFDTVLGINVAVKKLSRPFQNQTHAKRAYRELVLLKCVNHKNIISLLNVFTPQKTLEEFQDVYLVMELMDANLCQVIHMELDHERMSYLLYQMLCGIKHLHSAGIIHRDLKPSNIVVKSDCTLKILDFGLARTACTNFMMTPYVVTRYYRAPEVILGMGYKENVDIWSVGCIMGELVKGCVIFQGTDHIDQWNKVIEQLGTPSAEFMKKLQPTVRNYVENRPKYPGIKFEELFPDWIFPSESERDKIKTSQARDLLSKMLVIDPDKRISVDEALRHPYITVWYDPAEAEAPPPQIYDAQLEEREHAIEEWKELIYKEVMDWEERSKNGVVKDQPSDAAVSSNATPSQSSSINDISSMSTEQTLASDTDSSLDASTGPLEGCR
Chain of Mitogen-activated protein kinase 11 (Q15759 whole entry): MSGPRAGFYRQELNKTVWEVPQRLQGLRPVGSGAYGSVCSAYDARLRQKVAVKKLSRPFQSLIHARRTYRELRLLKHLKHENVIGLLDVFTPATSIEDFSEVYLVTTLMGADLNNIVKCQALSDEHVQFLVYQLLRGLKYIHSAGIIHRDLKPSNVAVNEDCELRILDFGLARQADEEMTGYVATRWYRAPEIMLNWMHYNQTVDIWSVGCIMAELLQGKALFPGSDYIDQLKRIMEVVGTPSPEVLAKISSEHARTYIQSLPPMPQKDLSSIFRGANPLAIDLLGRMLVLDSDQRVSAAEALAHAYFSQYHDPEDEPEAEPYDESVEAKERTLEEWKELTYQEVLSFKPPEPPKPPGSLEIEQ

| SMILES | IC50 [1] | IC50 [2] | inhibition [3] | inhibition [4] | other results |
| --- | --- | --- | --- | --- | --- |
| CCN(CC)CCOc1ccc(N2C(=O)/C(=C/c3ccc(Oc4ccc(C(N)=O)cc4)cc3)SC2=S)cc1 | 8.7 µM | 8 µM | 62.6% | 58.5% | – |
| CCN(CC)CCCOc1ccc(N2C(=O)/C(=C/c3ccc(-c4cccc(C(N)=O)c4)o3)SC2=S)cc1 | 5.7 µM | – | 87.1% | 59.1% | – |
| NC(=O)c1cccc(Oc2ccc(/C=C3\SC(=S)N(c4ccc(OCCCN5CCOCC5)cc4)C3=O)cc2)c1 | – | – | 48.8% | – | – |
| CCN(CC)CCCOc1ccc(N2C(=O)/C(=C/c3ccc(Cl)c(Cl)c3)SC2=S)cc1 | 9.3 µM | – | 61.8% | – | – |
| NC(=O)c1ccccc1Oc1ccc(/C=C2\SC(=S)N(c3ccc(OCCCN4CCCC4)cc3)C2=O)cc1 | – | – | 21.3% | – | – |
| CCN(CC)CCCOc1ccc(N2C(=O)/C(=C/c3ccc(O)cc3)SC2=S)cc1 | 23.6 µM | – | 56% | – | – |
| CCN(CC)CCCOc1ccc(N2C(=O)/C(=C/c3ccc(Oc4ccccc4C(N)=O)cc3)SC2=S)cc1 | – | – | 4.8% | – | – |
| CCN(CC)CCCOc1ccc(N2C(=O)/C(=C/c3ccc(Oc4ccc(Cl)cc4)cc3)SC2=S)cc1 | 15.6 µM | 13 µM | 36.5% | 71.4% | – |
| CCN(CC)CCOc1ccc(N2C(=O)/C(=C/c3ccc(Oc4ccccc4C(N)=O)cc3)SC2=S)cc1 | – | – | 1.6% | – | – |
| NC(=O)c1ccccc1Oc1ccc(/C=C2\SC(=S)N(c3ccc(OCCCN4CCCCC4)cc3)C2=O)cc1 | – | – | 18.6% | – | – |
| CN1CCN(CCCOc2ccc(N3C(=O)/C(=C/c4ccc(Oc5cccc(C(N)=O)c5)cc4)SC3=S)cc2)CC1 | 1.5 µM | 5 µM | 86.8% | 64.7% | IC50 [5]: > 30 µM; IC50 [6]: > 30 µM; IC50 [7]: > 30 µM; IC50 [8]: > 30 µM; IC50 [9]: > 30 µM; IC50 [10]: > 30 µM |
| NC(=O)c1cccc(Oc2ccc(/C=C3\SC(=S)N(c4ccc(OCCCN5CCCC5)cc4)C3=O)cc2)c1 | 6.3 µM | 7 µM | 57.3% | 57% | – |
| CN1CCN(CCCOc2ccc(N3C(=O)/C(=C/c4ccc(Oc5ccc(C(N)=O)cc5)cc4)SC3=S)cc2)CC1 | 0.35 µM | 2 µM | 90.1% | 65.4% | IC50 [5]: > 30 µM; IC50 [6]: > 30 µM; IC50 [7]: > 30 µM; IC50 [8]: > 30 µM; IC50 [9]: > 30 µM; IC50 [10]: > 30 µM |
| NC(=O)c1ccc(Oc2ccc(/C=C3\SC(=S)N(c4ccc(OCCCN5CCCCC5)cc4)C3=O)cc2)cc1 | 4.2 µM | 30 µM | 81.2% | 48.2% | – |
| NC(=O)c1ccc(Oc2ccc(/C=C3\SC(=S)N(c4ccc(OCCCN5CCCC5)cc4)C3=O)cc2)cc1 | 1.5 µM | 5 µM | 85.3% | 58.5% | IC50 [5]: > 30 µM; IC50 [6]: > 30 µM; IC50 [7]: > 30 µM; IC50 [8]: > 30 µM; IC50 [9]: > 30 µM; IC50 [10]: > 30 µM |
| CCN(CC)CCCOc1ccc(N2C(=O)/C(=C/c3ccncc3)SC2=S)cc1 | – | – | 3.2% | – | – |

| SMILES | IC50 [1] | IC50 [2] | inhibition [3] | inhibition [4] | other results |
| --- | --- | --- | --- | --- | --- |
| CCN(CC)CCCOc1ccc(N2C(=O)/C(=C/c3c(Cl)cccc3Cl)SC2=S)cc1 | – | – | 3.4% | – | – |
| CN1CCN(CCCCCOc2ccc(N3C(=O)/C(=C/c4ccc(Oc5ccc(C(N)=O)cc5)cc4)SC3=S)cc2)CC1 | 0.16 µM | – | 89.3% | – | – |
| CCN(CC)CCCOc1ccc(N2C(=O)/C(=C/c3ccc(Oc4cccc(C(N)=O)c4)cc3)SC2=S)cc1 | 7.3 µM | 10 µM | 84.9% | 39.3% | – |
| NC(=O)c1cccc(Oc2ccc(/C=C3\SC(=S)N(c4ccc(OCCCN5CCCCC5)cc4)C3=O)cc2)c1 | 6.3 µM | 30 µM | 83% | 42.1% | – |
| CCN(CC)CCCOc1ccc(N2C(=O)/C(=C/C=C(c3ccccc3)c3ccccc3)SC2=S)cc1 | 14.1 µM | – | 52.6% | – | – |
| CN1CCN(CCCCOc2ccc(N3C(=O)/C(=C/c4ccc(Oc5ccc(C(N)=O)cc5)cc4)SC3=S)cc2)CC1 | 0.23 µM | 4 µM | 90.4% | – | – |
| CCN(CC)CCCOc1ccc(N2C(=O)/C(=C/c3ccc(C(N)=O)cc3)SC2=S)cc1 | – | – | 15.5% | – | – |
| N#Cc1c(C2CCCNC2)cc(-c2ccccc2O)nc1N (stereo not drawn) | 0.17 µM | 1.8 µM | 88.7% | 73.9% | IC50 [6]: 0.64 µM |
| CCN(CC)CCCOc1ccc(N2C(=O)/C(=C/c3ccc(Oc4ccc(C(N)=O)cc4)cc3)SC2=S)cc1 | 2.6 µM | 8 µM | 95.7% | 46.6% | – |
| CN1CCN(CCCOc2ccc(N3C(=O)/C(=C/c4ccc(Oc5ccccc5C(N)=O)cc4)SC3=S)cc2)CC1 | 8.5 µM | 12 µM | 52.7% | 42.4% | – |
| CCN(CC)CCOc1ccc(N2C(=O)/C(=C/c3ccc(Oc4cccc(C(N)=O)c4)cc3)SC2=S)cc1 | – | 7 µM | 17.1% | 57% | – |
| NC(=O)c1cccc(-c2ccc(/C=C3\SC(=S)N(c4ccc(OCCCN5CCOCC5)cc4)C3=O)o2)c1 | – | – | 2.1% | – | – |
| CCN(CC)CCCOc1ccc(N2C(=O)/C(=C/C=C/c3ccc(N(C)C)cc3)SC2=S)cc1 | – | – | 28.1% | – | – |
| CCN(CC)CCCOc1ccc(N2C(=O)/C(=C/c3ccc(-c4ccc(C(N)=O)cc4)o3)SC2=S)cc1 | 3.3 µM | – | 77.2% | 57.4% | – |
| CCN(CC)CCCOc1ccc(N2C(=O)/C(=C/c3ccc4ccccc4c3)SC2=S)cc1 | – | – | 23.4% | – | – |
